Results of several laboratories.
Protocols differ between the studies behind these lines.
Target: cAMP-dependent protein kinase catalytic subunit PRKX (PRKX, Homo sapiens, UniProt P51817)
Sequence (P51817 1-358, as in one of the studies): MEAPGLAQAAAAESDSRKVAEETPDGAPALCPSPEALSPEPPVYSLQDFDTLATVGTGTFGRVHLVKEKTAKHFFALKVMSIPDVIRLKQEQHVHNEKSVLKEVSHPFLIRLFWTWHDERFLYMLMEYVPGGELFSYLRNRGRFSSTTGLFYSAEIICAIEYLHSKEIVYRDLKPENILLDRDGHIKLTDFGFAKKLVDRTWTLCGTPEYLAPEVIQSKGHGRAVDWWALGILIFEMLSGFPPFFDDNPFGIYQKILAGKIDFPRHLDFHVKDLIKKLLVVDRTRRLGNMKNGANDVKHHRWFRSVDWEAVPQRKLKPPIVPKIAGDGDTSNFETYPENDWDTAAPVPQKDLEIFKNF

Cc1sc(C(=O)NC2COC2)cc1-n1cc(NC(=O)Nc2c(F)cccc2Cl)cn1 — remaining activity (enzyme activity, inhibitor; 10 µM): 87.5%
CCCOc1ccc(OC)c(F)c1C(=O)c1ccc(C(=O)N[C@@H]2CNC[C@H]2NC(=O)c2ccc3[nH]ncc3c2)cc1 — remaining activity (enzyme activity, inhibitor; 0.5 µM): 5%
COc1cc2ncnc(Nc3ccc(Oc4ccccc4)cc3C)c2cc1OC — inhibition (enzyme activity, inhibitor; 1 µM): 6%
CCS(=O)(=O)c1cc2cc(C[C@@](O)(CC(C)(C)c3ccc(F)cc3C(N)=O)C(F)(F)F)[nH]c2cn1 — remaining binding (cell-free assay, competition with immobilised ligand; 1 µM): 77%
Cn1cnc(Br)c1C1=CN(c2ncnc3[nH]cnc23)CCS1 — inhibition (enzyme activity, inhibitor, radiometric; 50 nM): 17.6%
CCN(CC)c1ccc(C2=NNC(=O)CC2C)cc1[N+](=O)[O-] (centres unmarked) — remaining activity (enzyme activity, inhibitor; 10 µM): 91%
CNCc1ccccc1-c1csc([C@@H](C)Nc2nc(C)nc3cc(OC)c(OC)cc23)c1 — remaining binding (cell-free assay, competition with immobilised ligand; 1 µM): 67%
N#CCCc1ccc2c(c1)-c1[nH]c3ccc([N+](=O)[O-])cc3c1CC(=O)N2 — remaining signal (cell-free assay; 0.5 µM): 78.4%
CO[C@@H](C)c1c(Nc2ccc([C@@H](N(C)C(=O)C3CCS(=O)(=O)CC3)C(F)(F)F)cc2)cnc2cc(Cl)nn12 — remaining binding (cell-free assay, competition with immobilised ligand; 1 µM): 84%
Cc1ccc(Nc2nccc(N(C)c3ccc4c(C)n(C)nc4c3)n2)cc1S(N)(=O)=O — inhibition (enzyme activity, inhibitor; 10 µM): 88%
Cc1cnc(NC2CCOCC2)nc1-n1cnc(C(=O)NC(CN)c2cc(F)cc(Cl)c2)c1 (centres unmarked) — remaining activity (enzyme activity, inhibitor, radiometric; 1 µM): 24%
O=C(Nc1cccnn1)N1CCC(=Cc2cccc(Oc3ccc(C(F)(F)F)cn3)c2)CC1 — remaining binding (cell-free assay, competition with immobilised ligand; 1 µM): 87%
Cc1ccc(NC(=O)c2ccc(C)c(C(F)(F)F)c2)cc1C#Cc1nn(C2CCC(O)CC2)c2ncnc(N)c12 (centres unmarked) — remaining signal (cell-free assay; 10 µM): 105%
CNC(=O)c1cc(Oc2ccc(NC(=O)Nc3ccc(Cl)c(C(F)(F)F)c3)cc2)ccn1 — inhibition (enzyme activity, inhibitor; 0.3 µM): 8%
O=c1cc(-c2cccc3c2Sc2ccccc2S3)oc(N2CCOCC2)c1 — remaining activity (enzyme activity, inhibitor; 0.5 µM): 113%
CC/C(=N\NC(=O)C(C)Nc1ccccc1)c1ccc(O)c(C)c1O (centres unmarked) — inhibition (enzyme activity, inhibitor; 0.1 µM): 45.2%
CN(C)c1nccc(-c2cnc3ncccn23)n1 — remaining binding (binding; 1 µM): 94%
Cc1ccc(C(=O)Nc2ccc(CN3CCN(C)CC3)c(C(F)(F)F)c2)cc1C#Cc1cnc2cccnn12 — remaining activity (enzyme activity; 23.5 nM): 77%
N#Cc1ccc(Nc2ccc3[nH]c(=O)[nH]c3c2)c(Cl)c1 — remaining binding (cell-free assay, competition with immobilised ligand; 1 µM): 100%
CCN(CC)CCNC(=O)c1c(C)[nH]c(/C=C2\C(=O)Nc3ccc(F)cc32)c1C — inhibition (enzyme activity, inhibitor; 10 µM): 15%
CC1=C(C#N)C(c2ccc3c(c2)c(NC(=O)c2ccccc2C)nn3C)C(C#N)=C(C)N1 — remaining binding (cell-free assay, competition with immobilised ligand; 1 µM): 76%
COc1cc(Cl)c(C(=O)N[C@@H](CN[C@H]2CC[C@@H](N)CC2)Cc2ccc(C#N)cc2)cc1-c1ccc(CN[C@H](C)c2ccc(C)cc2)o1 — remaining activity (enzyme activity, inhibitor; 1 µM): 97%
CS(=O)(=O)N1CCCC(NC(=O)[C@H](CCC2CCCCC2)NC(=O)c2ccc(CNc3ncnc4c3nnn4-c3ccccc3)cc2)C1 (some centres unmarked) — remaining binding (cell-free assay, competition with immobilised ligand; 0.1 µM): 100%
Cc1ccc(NC(=O)c2ccc(CN3CCN(C)CC3)cc2)cc1Nc1nc(-c2cccnc2)cs1 — remaining signal (cell-free assay; 0.5 µM): 99.5%
C[C@@H](c1cccc(C#N)c1)n1cc(Cl)cc(C(N)=O)c1=N — remaining binding (cell-free assay, competition with immobilised ligand; 1 µM): 100%
CC(C)(C)c1nc2c(s1)c1nc(N)ncc1c1ccc(NS(=O)(=O)c3c(F)cccc3F)c(F)c12 — remaining activity (enzyme activity, inhibitor, radiometric; 1 µM): 82%
